In ChEMBL document CHEMBL1765085, “Cytotoxic and apoptosis-inducing activities of triterpene acids from Poria cocos” (J Nat Prod, 2011) one finds Activity and IC50 data, which are given here for one molecule.

Active and inactive are the calls of the source. The calls are words filed in the database; no cut-off is given here.

Assay [1] concerns A549. The assay can be described thus: Induction of apoptosis in human A549 cells assessed as late apoptotic cells at 30 uM after 48 hrs by AnnexinV/propidium iodide staining (Rvb =1.1%). Format: functional.
Assay [2] relates to HL-60. The assay can be described thus: Cell cycle arrest in human HL60 cells assessed as accumulation at S phase at 30 uM after 24 hrs by flow cytometry (reference value: 42.6%). Format: functional. The essentials:
(§1)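 Cells seeded at 1 × 10^5 per sample for HL60 and 1.5 × 10^5 for A549, then exposed to 30 μM for 0, 24 or 48 h. After a PBS wash, DNA was stained with Nim-DAPI for 10 min at room temperature. Phase distribution was read by flow cytometry, with the sub-G1 (fragmented DNA) fraction taken as the apoptosis index. Values are means of three experiments.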

For assay [3], the system named is HL-60. Put plainly: Cell cycle arrest in human HL60 cells assessed as accumulation at sub-G1 phase at 30 uM after 24 hrs by flow cytometry (reference value: 3.0%). The format is functional. The essentials:
as §1

Assay [4] deals with A549. The assay can be described thus: Induction of apoptosis in human A549 cells assessed as necrotic cells at 30 uM after 48 hrs by AnnexinV/propidium iodide staining (Rvb =3.4%). Format: functional.
Assay [5] relates to A549. The assay can be described thus: Cell cycle arrest in human A549 cells assessed as accumulation at S phase at 30 uM after 24 hrs by flow cytometry (reference value: 27.7%). Format: functional. The essentials: as §1
Assay [6] relates to A549. The assay can be described thus: Cell cycle arrest in human A549 cells assessed as accumulation at Go/G1 phase at 30 uM after 24 hrs by flow cytometry (reference value: 64.3%). Format: functional. The essentials:
as §1

For assay [7], the system named is HL-60. Put plainly: Induction of mitochondrial signal transduction pathway-mediated apoptosis in human HL60 cells assessed as increase in cleaved caspase-3 level at 30 uM after 8 hrs by Western blot analysis. Format: functional, cell-based. In short, it runs like this:
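HL60 cells (1 × 10^6) were pre-incubated 24 h, then given 30 μM for 8 or 24 h. Whole-cell lysates were run on 15% SDS-PAGE, transferred to PVDF and probed overnight at 4 °C for procaspase and cleaved caspase-3, with β-actin as loading control.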

The test system of assay [8] is A549. Put plainly: Induction of mitochondrial signal transduction pathway-mediated apoptosis in human A549 cells assessed as decrease in Bcl-2 level at 30 uM after 24 to 48 hrs by Western blot analysis. The format is functional, cell-based. The essentials:
(§2)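 A549 cells (1.5 × 10^5) were pre-incubated 24 h, then given 30 μM for 24 or 48 h. Whole-cell lysates were run on 15% SDS-PAGE, transferred to PVDF and probed overnight at 4 °C for Bax, Bcl-2 and β-actin. The Bcl-2 band was quantified by densitometry relative to untreated cells, n = 3.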

Assay [9] has as its system HL-60. The assay can be described thus: Induction of apoptosis in human HL60 cells assessed as early apoptotic cells at 30 uM after 48 hrs by AnnexinV/propidium iodide staining (Rvb =7.6%).
The test system of assay [10] is A549. Put plainly: Induction of mitochondrial signal transduction pathway-mediated apoptosis in human A549 cells assessed as increase in cleaved caspase-3 level at 30 uM after 24 to 48 hrs by Western blot analysis.
Assay [11] deals with OVCAR-3. Put plainly: Cytotoxicity in human OVCAR3 cells assessed as cell viability after 48 hrs by MTT assay. Format: functional, cell-based. Conditions: OVCAR-3, 48 h. In short, it runs like this:
(§3)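 Growth conditions: RPMI 1640 for HL60, CRL1579, NIH:OVCAR-3, SK-BR-3, DU145 and PANC-1; D-MEM for A549; MEM for WI-38; all with 10% FBS and antibiotics, 37 °C, 5% CO2. Seeded at 3 × 10^3 cells/well (OVCAR-3 1 × 10^4), then treated 48 h with 10^-4 to 10^-6 M. MTT for 3 h, formazan dissolved in 0.04 M HCl/2-propanol, A570/630. IC50 (50% growth inhibition) from triplicates.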

Assay [12] has as its system SK-BR-3. Put plainly: Cytotoxicity in human SK-BR-3 cells assessed as cell viability after 48 hrs by MTT assay. The format is functional, cell-based. Conditions: SK-BR-3, 48 h. In short, it runs like this: as §3
For assay [13], the system named is HL-60. Put plainly: Cell cycle arrest in human HL60 cells assessed as accumulation at sub-G1 phase at 30 uM after 48 hrs by flow cytometry (reference value: 3.0%). The format is functional. In short, it runs like this: as §1
Assay [14] relates to A549. The assay can be described thus: Cell cycle arrest in human A549 cells assessed as accumulation at G2/M phase at 30 uM after 24 hrs by flow cytometry (reference value: 4.9%). The format is functional. The essentials:
as §1

Assay [15] has as its system A549. Put plainly: Cell cycle arrest in human A549 cells assessed as accumulation at sub-G1 phase at 30 uM after 24 hrs by flow cytometry (reference value: 3.1%). The format is functional. In short, it runs like this:
as §1

Assay [16] relates to HL-60. Put plainly: Induction of apoptosis in human HL60 cells assessed as late apoptotic cells at 30 uM after 48 hrs by AnnexinV/propidium iodide staining (Rvb =3.3%). Format: functional.
Assay [17] relates to WI-38. The assay can be described thus: Cytotoxicity against human WI38 cells assessed as cell viability after 48 hrs by MTT assay. The format is cell-based. Conditions: WI-38, 48 h. The essentials:
as §3

Assay [18] has as its system PANC-1. Put plainly: Cytotoxicity in human PANC1 cells assessed as cell viability after 48 hrs by MTT assay. Particulars: PANC-1, 48 h. The format is functional, cell-based. In short, it runs like this:
as §3

The test system of assay [19] is A549. Put plainly: Induction of apoptosis in human A549 cells assessed as late apoptotic cells at 30 uM after 24 hrs by AnnexinV/propidium iodide staining (Rvb =1.1%). Format: functional.
The test system of assay [20] is HL-60. Put plainly: Cell cycle arrest in human HL60 cells assessed as accumulation at Go/G1 phase at 30 uM after 24 hrs by flow cytometry (reference value: 51.4%). Format: functional. In short, it runs like this: as §1
The subject of assay [21] is HL-60. The assay can be described thus: Induction of mitochondrial signal transduction pathway-mediated apoptosis in human HL60 cells assessed as increase in cleaved caspase-8 level at 30 uM after 8 hrs by Western blot analysis. The format is functional, cell-based. The essentials:
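HL60 cells (1 × 10^6) pre-incubated 24 h, then exposed to 30 μM final for 8 h. Whole-cell lysates in extraction buffer, resolved on 15% SDS-PAGE, blotted to PVDF, probed overnight at 4 °C with anti-caspase-8 or anti-caspase-9 primary antibodies, β-actin as loading reference. Procaspase loss and cleaved caspase bands read.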

For assay [22], the system named is DU-145. The assay can be described thus: Cytotoxicity in human DU145 cells assessed as cell viability after 48 hrs by MTT assay. Format: functional, cell-based. Particulars: DU-145, 48 h. In short, it runs like this: as §3
In assay [23] the test system is A549. The assay can be described thus: Induction of mitochondrial signal transduction pathway-mediated apoptosis in human A549 cells assessed as increase in Bax level at 30 uM after 24 to 48 hrs by Western blot analysis. Format: functional, cell-based. In short, it runs like this: as §2

As to `C=C(CC[C@@H](CO)[C@H]1[C@H](O)C[C@@]2(C)C3=CC[C@@H](C(=C)C)[C@](C)(CCCO)C3=CC[C@]12C)C(C)C` [PORICOTRIOL A], the Activity in [1] was 20.2%; in [2], 28.9%; in assay [3], 35.4%; in assay [4] it was 6.3%; in assay [5], 7.8%; in assay [6] it was 77.2%. Moreover, the Activity in assay [9] stood at 52.5%; in assay [13], 38.7%; in assay [14], 7.5%; in assay [15], 7.5%; in [16], 30.4%; in [19], 2.9%. The Activity in [20] worked out at 62.3%. For the same molecule, the result in assay [7], in assay [8] and in assay [21] was Active. Besides, the outcome in assay [10] and in [23] was inactive. The IC50 in assay [11] is 2.2 µM; in [12] it was 1.2 µM; in assay [17], 55.7 µM; in assay [18] it was 26.3 µM; in assay [22] it was 14.5 µM.
